Laboratory results as given in ChEMBL document CHEMBL1154067, “Antiviral and cytotoxic activities of aminoarylazo compounds and aryltriazene derivatives” (Bioorg Med Chem, 2009).
Calls of active or inactive are those of the source. No rule for the calls is given here.

Columns and labels:
[1] = Cytotoxicity against MDBK cells after 48 to 96 hrs by MTT assay; type: cell-based, Bos taurus; conditions: cattle, mdbk
Summary of the method: (§1)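 Mock-infected cells in maintenance medium, MDBK at 6 × 10^5 and BHK at 1 × 10^6 cells/mL initial density, with or without serial compound dilutions. Run in parallel with antiviral assays. Viability by MTT after 48–96 h at 37 °C, 5% CO2. CC50 = concentration reducing viability 50%.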

Vaccinia virus = experiment: Antiviral activity against Vaccinia virus after 3 days by plaque reduction assay; type: functional, organism-based; conditions: Orthopoxvirus vaccinia
MT4 = experiment: Cytotoxicity against human MT4 cells after 96 hrs by MTT assay; type: cell-based; conditions: mt4, 96 h
Summary of the method: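 Exponentially growing mock-infected MT-4 seeded at 1 × 10^5 cells/mL in RPMI-1640 with 10% FCS, penicillin and streptomycin. Incubated with or without serial compound dilutions at 37 °C, 5% CO2. Viability by MTT after 96 h. CC50 = concentration reducing viability 50%.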

Coxsackievirus B2 = experiment: Antiviral activity against Coxsackie virus type B2 virus infected in african green monkey Vero-76 cells after 3 days by plaque reduction assay; type: functional, organism-based; conditions: Enterovirus B, Vero 76, 72 h
Summary of the method: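 Vero 76 cells seeded at 2 × 10^5 cells/well, grown overnight to confluence at 37 °C in 5% CO2, then infected at 50–100 PFU/well. Unadsorbed virus removed. Overlay of DMEM with 1% inactivated FCS and 0.75% methylcellulose, with or without serial compound dilutions. After 3 days at 37 °C, fixed and stained with crystal violet in PBS/50% ethanol; plaques counted. EC50 is the concentration reducing plaque number by 50%.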

Vero = experiment: Cytotoxicity against african green monkey Vero 76 cells by crystal violet staining; type: cell-based; conditions: chlorocebus sabaeus, vero
Summary of the method: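 Mock-infected Vero 76 seeded at 4 × 10^5 cells/mL, run in parallel with plaque assays, with or without serial compound dilutions. Cell number of monolayers determined by crystal violet staining. CC50 = concentration reducing viable cell number 50%.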

Human alphaherpesvirus 1 = experiment: Antiviral activity against HSV1 infected in Vero-76 cells after 3 days by plaque reduction assay; type: functional, organism-based; conditions: Human alphaherpesvirus 1, Vero 76, 72 h
Yellow fever virus = experiment: Antiviral activity against Yellow fever virus infected in BHK-21 cells assessed as inhibition of virus-induced cytopathicity after 3 to 4 days by MTT assay; type: functional, organism-based
[2] = system: Mammalian orthoreovirus 1; experiment: Antiviral activity against Reovirus-1 infected in BHK-21 cells assessed as inhibition of virus-induced cytopathicity after 3 to 4 days by MTT assay; type: functional, organism-based; conditions: Mammalian orthoreovirus 1, BHK-21
Summary of the method: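 BHK-21 cells seeded at 5 × 10^4 cells/well, grown overnight to confluent monolayers at 37 °C in 5% CO2, then infected at m.o.i. 0.01 in serum-free medium. One hour later, MEM Earle's with 1% final inactivated FCS added, with or without serial compound dilutions. Viability read by MTT after 3–4 days at 37 °C. EC50 is the concentration giving 50% protection from cytopathogenicity.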

[3] = system: Human immunodeficiency virus 1; experiment: Antiviral activity against HIV1 infected in human MT4 cells assessed as inhibition of virus-induced cytopathicity after 4 days by MTT assay; type: functional, organism-based
Poliovirus 1 = experiment: Antiviral activity against Human poliovirus 1 strain Sabin after 2 days by plaque reduction assay; type: functional; conditions: Enterovirus C, 48 h
[4] = system: Vesicular stomatitis virus; experiment: Antiviral activity against Vesicular stomatitis virus after 2 days by plaque reduction assay; type: functional, organism-based
[5] = system: Respiratory syncytial virus; experiment: Antiviral activity against Respiratory syncytial virus A2 infected in Vero-76 cells after 5 days by plaque reduction assay; type: functional, organism-based; conditions: human respiratory syncytial virus, A2, Vero 76, 120 h
[6] = Cytotoxicity against hamster BHK21 cells assessed as reduction in cell viability after 48 to 96 hrs by MTT assay; type: cell-based, Mesocricetus auratus, BHK-21; conditions: bhk-21; summary of the method: as §1

Structure (SMILES) | CC50 [1] | Activity (Vaccinia virus) | CC50 (MT4) | EC50 (Coxsackievirus B2) | CC50 (Vero) | EC50 (Human alphaherpesvirus 1) | EC50 (Yellow fever virus) | EC50 [2] | inhibition [3] | EC50 (Poliovirus 1) | Activity [4] | EC50 [5] | CC50 [6]
c1ccc(/N=N/N2CCN(c3ccccc3)CC2)cc1 | > 100 µM | inactive | 33 µM | > 100 µM | ≥ 100 µM | > 100 µM | > 100 µM | > 100 µM | inactive | > 100 µM | inactive | 8 µM | > 100 µM
O=C1CCN(/N=N/c2ccccc2)CC1 | ≥ 100 µM | inactive | > 100 µM | 13 µM | 60 µM | > 60 µM | > 90 µM | > 90 µM | inactive | > 60 µM | inactive | > 60 µM | 90 µM
CN1CCN(/N=N/c2cc(F)ccc2F)CC1 | > 100 µM | inactive | > 100 µM | 71 µM | ≥ 100 µM | 64 µM | 50 µM | 30 µM | inactive | > 100 µM | inactive | > 100 µM | > 100 µM
O=c1cccc2n1CC1CC2CN(/N=N/c2ccc(Cl)cc2)C1 (centres undefined) | 97 µM | inactive | 46 µM | > 55 µM | 55 µM | > 55 µM | > 85 µM | > 85 µM | inactive | > 55 µM | inactive | > 55 µM | 85 µM
FC(F)(F)c1cccc(/N=N/N2CCCC2)c1 | > 100 µM | inactive | > 100 µM | > 100 µM | > 100 µM | > 100 µM | > 100 µM | > 100 µM | inactive | > 100 µM | inactive | > 100 µM | > 100 µM
O=[N+]([O-])c1cccc(/N=N/N2CCCCC2)c1 | > 100 µM | inactive | > 100 µM | > 83 µM | 83 µM | > 83 µM | > 100 µM | > 100 µM | inactive | > 83 µM | inactive | > 83 µM | > 100 µM
Brc1cccc(/N=N/N2CCCCC2)c1 | > 100 µM | inactive | > 100 µM | > 85 µM | 85 µM | > 85 µM | > 100 µM | > 100 µM | inactive | > 85 µM | inactive | > 85 µM | > 100 µM
CN1CCN(/N=N/c2ccccc2)CC1 | > 100 µM | inactive | 65 µM | 14 µM | 45 µM | > 45 µM | > 70 µM | > 70 µM | inactive | > 45 µM | inactive | > 45 µM | 70 µM
O=c1cccc2n1CC1CC2CN(/N=N/c2cccc([N+](=O)[O-])c2)C1 (centres undefined) | > 100 µM | inactive | > 100 µM | > 90 µM | 90 µM | > 90 µM | > 100 µM | 80 µM | inactive | > 90 µM | inactive | ≥ 90 µM | > 100 µM
c1ccc(/N=N/N2CCCCC2)cc1 | > 100 µM | inactive | > 100 µM | > 100 µM | > 100 µM | > 100 µM | > 100 µM | > 100 µM | inactive | > 100 µM | inactive | > 100 µM | > 100 µM
c1ccc(/N=N/N2CCN(c3ncccn3)CC2)cc1 | > 100 µM | inactive | 90 µM | 10 µM | 65 µM | > 65 µM | > 100 µM | > 100 µM | inactive | > 65 µM | inactive | > 65 µM | > 100 µM
CCOC(=O)N1CCN(/N=N/c2ccccc2)CC1 | > 100 µM | inactive | 100 µM | 30 µM | 90 µM | > 90 µM | > 100 µM | > 100 µM | inactive | > 90 µM | inactive | > 90 µM | > 100 µM
Clc1ccc(/N=N/N2CCCCC2)cc1 | > 100 µM | inactive | > 100 µM | > 100 µM | > 100 µM | > 100 µM | > 100 µM | > 100 µM | inactive | > 100 µM | inactive | > 100 µM | > 100 µM
O=[N+]([O-])c1ccc(/N=N/N2CCCC2)cc1 | > 100 µM | inactive | ≥ 100 µM | > 90 µM | 90 µM | > 90 µM | > 100 µM | > 100 µM | inactive | 15 µM | inactive | 60 µM | ≥ 100 µM
Clc1ccc(/N=N/N2CCCC2)cc1 | > 100 µM | inactive | > 100 µM | > 100 µM | > 100 µM | > 100 µM | > 100 µM | > 100 µM | inactive | 42 µM | inactive | > 100 µM | > 100 µM
O=[N+]([O-])c1cccc(/N=N/N2CCCC2)c1 | > 100 µM | inactive | 66 µM | > 80 µM | 80 µM | > 80 µM | > 42 µM | > 42 µM | inactive | 30 µM | inactive | 8 µM | 42 µM
COc1ccc(/N=N/N2CCCC2)cc1 | 60 µM | inactive | 68 µM | > 90 µM | 90 µM | > 90 µM | > 100 µM | > 100 µM | inactive | > 90 µM | inactive | > 90 µM | ≥ 100 µM
c1ccc(/N=N/N2CCCC2)cc1 | > 100 µM | inactive | > 100 µM | > 100 µM | > 100 µM | > 100 µM | > 100 µM | > 100 µM | inactive | > 100 µM | inactive | ≥ 100 µM | ≥ 100 µM
Brc1ccc(/N=N/N2CCCCC2)cc1 | > 100 µM | inactive | > 100 µM | 25 µM | > 100 µM | > 100 µM | > 100 µM | > 100 µM | inactive | > 100 µM | inactive | 73 µM | > 100 µM
Fc1ccc(F)c(/N=N/N2CCCC2)c1 | > 100 µM | inactive | > 100 µM | 35 µM | > 100 µM | > 100 µM | > 100 µM | > 100 µM | inactive | 44 µM | inactive | > 100 µM | > 100 µM
c1ccc(N=NNc2ccccc2)cc1 | > 100 µM | – | 47 µM | – | 90 µM | – | – | – | – | – | – | – | > 100 µM
